Substrate in data set [1]: CCCCC/C=C\C/C=C\C/C=C\C/C=C\CCCC(=O)Nc1ccccc1O
Description: (§1) Km value for hydrolysis by rat brain microsomal anandamide amidohydrolase (AAH). The method, boiled down: (§2)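 Sprague–Dawley rat brain microsomes (105000g pellet) at 0.3 mg/mL protein, 37 °C, pH 7.4, BSA as carrier. Varied substrate concentrations, sampled at least four times within the linear initial range. Arachidonic acid formed measured by RP-HPLC (UV 204 nm, calibration curve). Initial velocity vs substrate concentration fitted to Michaelis–Menten.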

Substrate in data set [2]: CCCCC/C=C\C/C=C\C/C=C\C/C=C\CCCC(=O)NCCO
The data set is described as §1. The method, boiled down: as §2

Substrate in data set [3]: CCCCC/C=C\C/C=C\C/C=C\C/C=C\CCCC(=O)N[C@H](C)CO
Described as §1. The method, boiled down: as §2

Substrate in data set [4]: CCCCC/C=C\C/C=C\C/C=C\C/C=C\CCCC(=O)N[C@@H](C)CO
The data set is described as §1. The method, boiled down: as §2

Substrate in data set [5]: CCCCC/C=C\C/C=C\C/C=C\C/C=C\CCCC(N)=O
The data set is described as §1. The method, boiled down:
as §2

Substrate in data set [6]: CCCCC/C=C\C/C=C\C/C=C\C/C=C\CCCC(=O)Nc1ccccc1O
Substrate in data set [7]: CCCCC/C=C\C/C=C\C/C=C\C/C=C\CCCC(=O)NCCO
The data set is described as follows: (§3) V max value for hydrolysis by rat brain microsomal anandamide amidohydrolase (AAH). The method, boiled down: as §2

Substrate in data set [8]: CCCCC/C=C\C/C=C\C/C=C\C/C=C\CCCC(=O)N[C@H](C)CO
The description is as §3. The method, boiled down:
as §2

Substrate in data set [9]: CCCCC/C=C\C/C=C\C/C=C\C/C=C\CCCC(=O)N[C@@H](C)CO
Described as §3. The method, boiled down:
as §2

Substrate in data set [10]: CCCCC/C=C\C/C=C\C/C=C\C/C=C\CCCC(N)=O
The data set is described as §3. The method, boiled down: as §2

Experimental findings from ChEMBL document CHEMBL1132600 are described below.

B1: Fatty-acid amide hydrolase 1 (Rattus norvegicus), P97612 (protein)
chain: MVLSEVWTTLSGVSGVCLACSLLSAAVVLRWTGRQKARGAATRARQKQRASLETMDKAVQRFRLQNPDLDSEALLTLPLLQLVQKLQSGELSPEAVFFTYLGKAWEVNKGTNCVTSYLTDCETQLSQAPRQGLLYGVPVSLKECFSYKGHDSTLGLSLNEGMPSESDCVVVQVLKLQGAVPFVHTNVPQSMLSFDCSNPLFGQTMNPWKSSKSPGGSSGGEGALIGSGGSPLGLGTDIGGSIRFPSAFCGICGLKPTGNRLSKSGLKGCVYGQTAVQLSLGPMARDVESLALCLKALLCEHLFTLDPTVPPLPFREEVYRSSRPLRVGYYETDNYTMPSPAMRRALIETKQRLEAAGHTLIPFLPNNIPYALEVLSAGGLFSDGGRSFLQNFKGDFVDPCLGDLILILRLPSWFKRLLSLLLKPLFPRLAAFLNSMRPRSAEKLWKLQHEIEMYRQSVIAQWKAMNLDVLLTPMLGPALDLNTPGRATGAISYTVLYNCLDFPAGVVPVTTVTAEDDAQMELYKGYFGDIWDIILKKAMKNSVGLPVAVQCVALPWQEELCLRFMREVEQLMTPQKQPS
The term Km denotes the concentration of substrate that gives half-maximal velocity. As to B1, the Km in [1] was found to be 7.31 µM; in data set [2], 2.78 µM; in data set [3] it was 33 µM; in [4] it was 7.94 µM; in data set [5], 2.34 µM. Also, the Vmax (nM min-1 mg-1) in data set [6] amounted to 3.17; in [7], 1.4; in data set [8] it was 0.37; in data set [9], 0.39; in data set [10], 2.89.
